Several values for one entry are separate records, joined by “and”; a condition that tells them apart may be missing. Identical values can stand only once.
How the values were obtained:
K-562 = assay: cells; format: cell-based; conditions: K-562, 10^−5 M, 48 h
MOLT-4 = assay: cells; format: cell-based; conditions: MOLT-4, 10^−5 M, 48 h
RPMI-8226 = assay: cells; format: cell-based; conditions: RPMI-8226, 10^−5 M, 48 h
SR = assay: cells; format: cell-based; conditions: 10^−5 M, 48 h
A549/ATCC = assay: cells; format: cell-based; conditions: A549/ATCC, 10^−5 M, 48 h
HOP-62 = assay: cells; format: cell-based; conditions: HOP-62, 10^−5 M, 48 h
HOP-92 = assay: cells; format: cell-based; conditions: HOP-92, 10^−5 M, 48 h
NCI-H23 = assay: cells; format: cell-based; conditions: NCI-H23, 10^−5 M, 48 h
NCI-H460 = assay: cells; format: cell-based; conditions: NCI-H460, 10^−5 M, 48 h
HCC-2998 = assay: cells; format: cell-based; conditions: HCC-2998, 10^−5 M, 48 h
HCT-116 = assay: cells; format: cell-based; conditions: HCT-116, 10^−5 M, 48 h
HCT-15 = assay: cells; format: cell-based; conditions: HCT-15, 10^−5 M, 48 h
KM 12 = assay: cells; format: cell-based; conditions: KM 12, 10^−5 M, 48 h
SW-620 = assay: cells; format: cell-based; conditions: SW-620, 10^−5 M, 48 h
SF-268 = assay: cells; format: cell-based; conditions: SF-268, 10^−5 M, 48 h
SF-295 = assay: cells; format: cell-based; conditions: SF-295, 10^−5 M, 48 h
MALME-3M = assay: cells; format: cell-based; conditions: MALME-3M, 10^−5 M, 48 h
SK-MEL-28 = assay: cells; format: cell-based; conditions: SK-MEL-28, 10^−5 M, 48 h
SK-MEL-5 = assay: cells; format: cell-based; conditions: SK-MEL-5, 10^−5 M, 48 h
OVCAR-4 = assay: cells; format: cell-based; conditions: OVCAR-4, 10^−5 M, 48 h
OVCAR-8 = assay: cells; format: cell-based; conditions: OVCAR-8, 10^−5 M, 48 h
SK-OV-3 = assay: cells; format: cell-based; conditions: SK-OV-3, 10^−5 M, 48 h
RXF 393 = assay: cells; format: cell-based; conditions: RXF 393, 10^−5 M, 48 h
SN12C = assay: cells; format: cell-based; conditions: 10^−5 M, 48 h
DU-145 = assay: cells; format: cell-based; conditions: DU-145, 10^−5 M, 48 h
MCF7 = assay: cells; format: cell-based; conditions: MCF7, 10^−5 M, 48 h
T-47D = assay: cells; format: cell-based; conditions: T-47D, 10^−5 M, 48 h
MDA-MB-468 = assay: cells; format: cell-based; conditions: MDA-MB-468, 10^−5 M, 48 h
ERK1 = ERK1 (Homo sapiens, UniProt P27361); assay: in vitro radioactive kinase assay, Ets-1 phosphorylation by ERK1; format: biochemical
Procedure, shortened: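 Radiometric assay at 28–30 °C in 25 mM HEPES pH 7.5, 50 mM KCl, 0.1 mM EDTA/EGTA, 2 mM DTT, 11 mM MgCl2, 10 μg mL−1 BSA and 5% DMSO (final). 2 nM activated ERK1 was used with 10 μM His-Ets-1 (1–138). Reactions were started with [γ-32P]ATP (10 or 100 μM). IC50 came from fitting rate versus inhibitor concentration to a hyperbolic decay equation.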

ERK2 = ERK2 (Rattus norvegicus, UniProt P63086); assay: in vitro radioactive kinase assay, Ets-1 phosphorylation by ERK2; format: biochemical
Procedure, shortened: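 Activated rat ERK2 (2 nM) was tested with His-Ets-1 (1–138) at 28–30 °C in HEPES pH 7.5 buffer with 11 mM MgCl2, BSA and 5% DMSO. Reactions were started with [γ-32P]ATP (10 or 100 μM).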

JNK2 = JNK2 (Homo sapiens, UniProt P45984); assay: in vitro kinase assay, GST-c-Jun; format: biochemical
[1] = system: NCI-60 panel of tumor cell lines

Chain of ERK2 (P63086 whole entry): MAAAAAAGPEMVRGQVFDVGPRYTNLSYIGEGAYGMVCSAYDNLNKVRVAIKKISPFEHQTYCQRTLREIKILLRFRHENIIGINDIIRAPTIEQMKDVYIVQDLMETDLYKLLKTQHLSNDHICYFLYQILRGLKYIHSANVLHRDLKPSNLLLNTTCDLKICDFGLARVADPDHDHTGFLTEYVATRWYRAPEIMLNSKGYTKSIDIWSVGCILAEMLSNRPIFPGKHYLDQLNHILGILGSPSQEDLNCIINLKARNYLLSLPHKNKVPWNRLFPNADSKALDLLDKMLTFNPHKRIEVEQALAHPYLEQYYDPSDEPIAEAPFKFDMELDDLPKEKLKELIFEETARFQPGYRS
Chain of ERK1 (P27361 whole entry, species assumed): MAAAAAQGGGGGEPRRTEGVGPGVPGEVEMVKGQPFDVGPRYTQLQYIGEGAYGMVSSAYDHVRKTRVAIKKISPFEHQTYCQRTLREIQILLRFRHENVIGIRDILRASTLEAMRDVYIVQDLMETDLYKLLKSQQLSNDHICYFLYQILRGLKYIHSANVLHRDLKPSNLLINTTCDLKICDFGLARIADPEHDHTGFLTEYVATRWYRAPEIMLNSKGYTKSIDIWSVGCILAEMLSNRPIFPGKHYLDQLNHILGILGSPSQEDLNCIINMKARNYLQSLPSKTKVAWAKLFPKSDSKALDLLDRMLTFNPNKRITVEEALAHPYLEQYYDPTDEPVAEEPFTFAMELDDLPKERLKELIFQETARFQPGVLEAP
Chain of JNK2 (P45984 whole entry): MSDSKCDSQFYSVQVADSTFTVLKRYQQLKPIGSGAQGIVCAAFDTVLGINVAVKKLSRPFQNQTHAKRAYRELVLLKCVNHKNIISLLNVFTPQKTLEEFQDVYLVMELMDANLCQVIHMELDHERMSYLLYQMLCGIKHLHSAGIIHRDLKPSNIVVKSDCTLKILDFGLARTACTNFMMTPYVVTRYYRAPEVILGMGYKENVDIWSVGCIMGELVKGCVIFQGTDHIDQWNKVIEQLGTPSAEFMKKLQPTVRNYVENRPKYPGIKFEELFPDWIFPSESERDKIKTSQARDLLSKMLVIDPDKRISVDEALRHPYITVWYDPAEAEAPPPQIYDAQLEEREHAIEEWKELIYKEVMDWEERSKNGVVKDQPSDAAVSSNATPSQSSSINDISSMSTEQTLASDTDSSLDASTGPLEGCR

O=C1c2ccccc2C(=O)c2c1oc1c2c(=O)[nH]c2ccccc21 [3a, Naphtho[2′,3′:4,5]furo[3,2-c]quinoline-6,7,12(5H)-trione]
Growth percent (G%) (K-562): 55.20%
Growth percent (G%) (MOLT-4): 5.55%
Growth percent (G%) (RPMI-8226): 62.72%
Growth percent (G%) (SR): 43.80%
Growth percent (G%) (A549/ATCC): 97.18%
Growth percent (G%) (HOP-62): 118.63%
Growth percent (G%) (HOP-92): 71.42%
Growth percent (G%) (NCI-H23): 65.95%
Growth percent (G%) (NCI-H460): 68.27%
Growth percent (G%) (HCC-2998): 102.57%
Growth percent (G%) (HCT-116): 55.46%
Growth percent (G%) (HCT-15): 44.70%
Growth percent (G%) (KM 12): 66.22%
Growth percent (G%) (SW-620): 89.23%
Growth percent (G%) (SF-268): 91.30%
Growth percent (G%) (SF-295): 92.71%
Growth percent (G%) (MALME-3M): 124.29%
Growth percent (G%) (SK-MEL-28): 112.03%
Growth percent (G%) (SK-MEL-5): 79.73%
Growth percent (G%) (OVCAR-4): −5.49%
Growth percent (G%) (OVCAR-8): 35.61%
Growth percent (G%) (SK-OV-3): 104.46%
Growth percent (G%) (RXF 393): 97.24%
Growth percent (G%) (SN12C): 70.40%
Growth percent (G%) (DU-145): 82.02%
Growth percent (G%) (MCF7): 48.82%
Growth percent (G%) (T-47D): 22.52%
Growth percent (G%) (MDA-MB-468): −8.43%
IC50 (ERK1; ERK1 IC50, 100 μM ATP, 10 μM Ets-1): 9.12 ± 1.1 µM
IC50 (ERK1; IC50 towards inhibiting ERK, ERK isoform not given): ~9 µM
effect of excess Ets-1 (100 μM) on inhibition of ERK2 (ERK2; 5 μM inhibitor, 100 μM vs 10 μM Ets-1, 100 μM ATP): did not rescue
IC50 (ERK2; ERK2 IC50, 100 μM ATP, 10 μM Ets-1): 10.2 ± 1.2 µM
IC50 (ERK2; ERK2 IC50 at 100 μM ATP /10mM Ets-1, Table 4, 100 μM ATP /10mM Ets-1): 10.2 ± 1.2 µM
IC50 (JNK2): > 200 µM
ability to inhibit JNK2 (in words) (JNK2): did not show any ability to inhibit
NCI Cytotoxicity Screening Average G% ([1]; Table 4, 10 μM one-dose screen): 68%
Average G% ([1]; average over tested NCI-60 cell lines, 10^−5 M (10 μM), 48 h): 68% and 68.19%

Source: PMC6543826 (Bioorganic chemistry, 2018)
